Experimental data from ChEMBL document CHEMBL1139376, “Synthesis and biological activity of human neuropeptide S analogues modified in position 5: identification of potent and pure neuropeptide S receptor antagonists” (J Med Chem, 2009).
Each block holds one compound with its values, some of them ahead of it. Calls of active or inactive are those of the source. No cut-off for these calls is given here. Where a SMILES comes first, the peptide text is derived from it. [ ]: non-standard residue; d: D form. The star is where a group is joined. Bn = c1ccc(C*)cc1; Acm = CC(=O)NC*; tBu = CC(C)(C)*

Legend:
[1] = molecular target: T1, Neuropeptide S receptor (Mus musculus) (UniProt Q8BZP8); test: Agonist activity at mouse NPSR expressed in HEK293 cells upto 10 uM by calcium mobilization assay; format: functional, cell-based
T1 sequence (whole entry): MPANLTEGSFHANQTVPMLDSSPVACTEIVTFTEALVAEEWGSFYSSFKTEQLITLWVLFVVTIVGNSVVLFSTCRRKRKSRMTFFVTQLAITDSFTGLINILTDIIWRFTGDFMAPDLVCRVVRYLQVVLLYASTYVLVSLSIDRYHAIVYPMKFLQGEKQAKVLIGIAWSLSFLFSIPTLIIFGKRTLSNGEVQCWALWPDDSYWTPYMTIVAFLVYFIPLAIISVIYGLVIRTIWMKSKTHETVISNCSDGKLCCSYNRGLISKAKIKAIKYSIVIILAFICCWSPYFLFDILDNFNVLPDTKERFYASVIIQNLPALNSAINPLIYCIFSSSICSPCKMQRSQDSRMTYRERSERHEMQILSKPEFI
Method in brief: (§1)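 HEK293 cells stably expressing mouse NPSR were grown in DMEM with 10% FBS, 2 mM glutamine and hygromycin. They were plated on poly-D-lysine wells and, the next day, loaded for 30 min at 37 °C with 3 μM Fluo-4 AM, 2.5 mM probenecid and 0.01% pluronic acid. Fluorescence was read at about 22 °C in HBSS with 20 mM HEPES, probenecid and 500 μM Brilliant Black. The response was the peak fluorescence change as % of baseline, from at least 4 experiments run in duplicate.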

Neuropeptide S receptor = molecular target: T2, Neuropeptide S receptor (Mus musculus, UniProt Q8BZP8); test: Agonist activity at mouse NPSR expressed in HEK293 cells by calcium mobilization assay; format: functional, cell-based; method in brief: as §1
T2 sequence (Q8BZP8 whole entry): T1 sequence (whole entry)

Mus musculus [2] = test: Effect on locomotor activity in […] Swiss mouse assessed as increase in cumulative distance traveled dosed at 1 nmol, icv before 5 mins observed for 60 mins; format: functional, organism-based
Method in brief: (§2)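 Male Swiss mice (2 months, 25–30 g) received peptide i.c.v. at 0.01–1 nmole in 2 μl into the left ventricle under light ether anaesthesia, 5 min before testing. Each mouse was used once, in the light phase, with no food during testing. Activity was tracked for 60 min in 40 × 40 cm cages. Video recorded distance and immobility time, and an infrared beam array counted rearings. There were 4 experiments with 4 mice/group.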

Mus musculus [3] = test: Effect on locomotor activity in […] Swiss mouse assessed as number of rearings dosed at 1 nmol, icv befor 5 mins observed for 60 mins; format: functional, organism-based; method in brief: as §2
Mus musculus [4] = test: Effect on locomotor activity in […] Swiss mouse assessed as immobility time at 1 nmol, icv befor 5 mins observed for 60 mins; format: functional, organism-based; method in brief: as §2
Mus musculus [5] = test: Effect on locomotor activity in […] Swiss mouse assessed as increase in number of rearings dosed at 0.1 nmol, icv before 5 mins observed for 60 mins; format: functional, organism-based; method in brief: as §2
Mus musculus [6] = test: Effect on locomotor activity in […] Swiss mouse assessed as decrease in immobility time at 0.1 nmol, icv before 5 mins observed for 60 mins
Mus musculus [7] = test: Effect on locomotor activity in […] Swiss mouse assessed as increase in cumulative distance traveled dosed at 0.1 nmol, icv before 5 mins observed for 60 mins; format: functional, organism-based; method in brief: as §2
[8] = molecular target: T1, Neuropeptide S receptor (Mus musculus); test: Agonist activity at mouse NPSR expressed in HEK293 cells by calcium mobilization assay relative to basal level; format: functional, cell-based; method in brief: as §1

Activity [1]: inactive
Compound: CSCC[C@H](NC(=O)CNC(=O)[C@@H](NC(=O)CNC(=O)[C@@H](NC(=O)[C@@H](CSCc1ccccc1)NC(=O)[C@H](CC(N)=O)NC(=O)[C@H](CCCNC(=N)N)NC(=O)[C@H](Cc1ccccc1)NC(=O)[C@@H](N)CO)C(C)C)[C@@H](C)O)C(=O)N[C@@H](CCCCN)C(=O)N[C@@H](CCCCN)C(=O)N[C@H](C(=O)N[C@@H](CO)C(=O)N[C@@H](Cc1ccccc1)C(=O)N[C@@H](CCC(N)=O)C(=O)N[C@@H](CCCNC(=N)N)C(=O)N[C@@H](C)C(=O)N[C@@H](CCCCN)C(=O)N[C@@H](CO)C(=O)O)[C@@H](C)O (H-SFRN[dC](Bn)VGTGMKKTSFQRAKS-OH)

Activity [1]: inactive
Compound: CSCC[C@H](NC(=O)CNC(=O)[C@@H](NC(=O)CNC(=O)[C@@H](NC(=O)[C@@H](Cc1ccccc1)NC(=O)[C@H](CC(N)=O)NC(=O)[C@H](CCCNC(=N)N)NC(=O)[C@H](Cc1ccccc1)NC(=O)[C@@H](N)CO)C(C)C)[C@@H](C)O)C(=O)N[C@@H](CCCCN)C(=O)N[C@@H](CCCCN)C(=O)N[C@H](C(=O)N[C@@H](CO)C(=O)N[C@@H](Cc1ccccc1)C(=O)N[C@@H](CCC(N)=O)C(=O)N[C@@H](CCCNC(=N)N)C(=O)N[C@@H](C)C(=O)N[C@@H](CCCCN)C(=O)N[C@@H](CO)C(=O)O)[C@@H](C)O (H-SFRN[dF]VGTGMKKTSFQRAKS-OH)

Activity [1]: inactive
Compound: CSCC[C@H](NC(=O)CNC(=O)[C@@H](NC(=O)CNC(=O)[C@@H](NC(=O)[C@@H](CCSC)NC(=O)[C@H](CC(N)=O)NC(=O)[C@H](CCCNC(=N)N)NC(=O)[C@H](Cc1ccccc1)NC(=O)[C@@H](N)CO)C(C)C)[C@@H](C)O)C(=O)N[C@@H](CCCCN)C(=O)N[C@@H](CCCCN)C(=O)N[C@H](C(=O)N[C@@H](CO)C(=O)N[C@@H](Cc1ccccc1)C(=O)N[C@@H](CCC(N)=O)C(=O)N[C@@H](CCCNC(=N)N)C(=O)N[C@@H](C)C(=O)N[C@@H](CCCCN)C(=O)N[C@@H](CO)C(=O)O)[C@@H](C)O (H-SFRN[dM]VGTGMKKTSFQRAKS-OH)

EC50 (Neuropeptide S receptor): 2.24 nM
Compound: H-SFRNGVGTGMKKTSFQRAKS-OH [NEUROPEPTIDE S]
Activity (Mus musculus [5]): Active
Activity (Mus musculus [6]): Active
Activity (Mus musculus [7]): Active

Emax [8]: 30%
Compound: H-SFRNWVGTGMKKTSFQRAKS-OH

The next lines start with the compound.

Compound: CSCC[C@H](NC(=O)CNC(=O)[C@@H](NC(=O)CNC(=O)[C@@H](NC(=O)[C@@H](CSCNC(C)=O)NC(=O)[C@H](CC(N)=O)NC(=O)[C@H](CCCNC(=N)N)NC(=O)[C@H](Cc1ccccc1)NC(=O)[C@@H](N)CO)C(C)C)[C@@H](C)O)C(=O)N[C@@H](CCCCN)C(=O)N[C@@H](CCCCN)C(=O)N[C@H](C(=O)N[C@@H](CO)C(=O)N[C@@H](Cc1ccccc1)C(=O)N[C@@H](CCC(N)=O)C(=O)N[C@@H](CCCNC(=N)N)C(=O)N[C@@H](C)C(=O)N[C@@H](CCCCN)C(=O)N[C@@H](CO)C(=O)O)[C@@H](C)O (H-SFRN[dC](Acm)VGTGMKKTSFQRAKS-OH)
Activity [1]: inactive

Compound: CSCC[C@H](NC(=O)CNC(=O)[C@@H](NC(=O)CNC(=O)[C@@H](NC(=O)[C@@H](CSC(C)(C)C)NC(=O)[C@H](CC(N)=O)NC(=O)[C@H](CCCNC(=N)N)NC(=O)[C@H](Cc1ccccc1)NC(=O)[C@@H](N)CO)C(C)C)[C@@H](C)O)C(=O)N[C@@H](CCCCN)C(=O)N[C@@H](CCCCN)C(=O)N[C@H](C(=O)N[C@@H](CO)C(=O)N[C@@H](Cc1ccccc1)C(=O)N[C@@H](CCC(N)=O)C(=O)N[C@@H](CCCNC(=N)N)C(=O)N[C@@H](C)C(=O)N[C@@H](CCCCN)C(=O)N[C@@H](CO)C(=O)O)[C@@H](C)O (H-SFRN[dC](tBu)VGTGMKKTSFQRAKS-OH)
Activity [1]: inactive

Compound: CSCC[C@H](NC(=O)CNC(=O)[C@@H](NC(=O)CNC(=O)[C@@H](NC(=O)[C@@H](CC(C)C)NC(=O)[C@H](CC(N)=O)NC(=O)[C@H](CCCNC(=N)N)NC(=O)[C@H](Cc1ccccc1)NC(=O)[C@@H](N)CO)C(C)C)[C@@H](C)O)C(=O)N[C@@H](CCCCN)C(=O)N[C@@H](CCCCN)C(=O)N[C@H](C(=O)N[C@@H](CO)C(=O)N[C@@H](Cc1ccccc1)C(=O)N[C@@H](CCC(N)=O)C(=O)N[C@@H](CCCNC(=N)N)C(=O)N[C@@H](C)C(=O)N[C@@H](CCCCN)C(=O)N[C@@H](CO)C(=O)O)[C@@H](C)O (H-SFRN[dL]VGTGMKKTSFQRAKS-OH)
EC50 (Neuropeptide S receptor): 89.1 nM

Compound: CSCC[C@H](NC(=O)CNC(=O)[C@@H](NC(=O)CNC(=O)[C@@H](NC(=O)[C@H](NC(=O)[C@H](CC(N)=O)NC(=O)[C@H](CCCNC(=N)N)NC(=O)[C@H](Cc1ccccc1)NC(=O)[C@@H](N)CO)C(C)C)C(C)C)[C@@H](C)O)C(=O)N[C@@H](CCCCN)C(=O)N[C@@H](CCCCN)C(=O)N[C@H](C(=O)N[C@@H](CO)C(=O)N[C@@H](Cc1ccccc1)C(=O)N[C@@H](CCC(N)=O)C(=O)N[C@@H](CCCNC(=N)N)C(=O)N[C@@H](C)C(=O)N[C@@H](CCCCN)C(=O)N[C@@H](CO)C(=O)O)[C@@H](C)O (H-SFRN[dV]VGTGMKKTSFQRAKS-OH)
Activity (Mus musculus [2]): Active
Activity [1]: inactive
Activity (Mus musculus [3]): Active
Activity (Mus musculus [4]): Active

Compound: CSCC[C@H](NC(=O)CNC(=O)[C@@H](NC(=O)CNC(=O)[C@@H](NC(=O)[C@@H](Cc1c[nH]c2ccccc12)NC(=O)[C@H](CC(N)=O)NC(=O)[C@H](CCCNC(=N)N)NC(=O)[C@H](Cc1ccccc1)NC(=O)[C@@H](N)CO)C(C)C)[C@@H](C)O)C(=O)N[C@@H](CCCCN)C(=O)N[C@@H](CCCCN)C(=O)N[C@H](C(=O)N[C@@H](CO)C(=O)N[C@@H](Cc1ccccc1)C(=O)N[C@@H](CCC(N)=O)C(=O)N[C@@H](CCCNC(=N)N)C(=O)N[C@@H](C)C(=O)N[C@@H](CCCCN)C(=O)N[C@@H](CO)C(=O)O)[C@@H](C)O (H-SFRN[dW]VGTGMKKTSFQRAKS-OH)
Activity [1]: inactive
